ChEMBL document CHEMBL3045565, “Microwave synthesis, characterization and bio-efficacy evaluation of novel chalcone based 6-carbethoxy-2-cyclohexen-1-one and 2H-indazol-3-ol derivatives” (Eur J Med Chem, 2013)
≈ marks a conversion by molar mass, not a printed value.

What was measured:
Type in all cases: functional
Xanthomonas oryzae = test: Antibacterial activity against Xanthomonas oryzae ITCC B-47 assessed as as growth inhibition at 100 ug/disk after 24 hr by disk diffusion method; details: ITCC B-47, 24 h, read-out: DIZ
Dickeya chrysanthemi = test: Antibacterial activity against Erwinia chrysanthemi ITCC B-40 assessed as as growth inhibition at 100 ug/disk after 24 hr by disk diffusion method; details: ITCC B-40, 24 h, read-out: DIZ
Method in brief: (§1)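 Disk diffusion on nutrient agar. Strains kept on NA slants at 37 °C and subcultured in nutrient broth before testing. A log-phase culture was spread on solidified medium, and sterile disks were loaded with compound from DMSO stock. DMSO served as control, with commercial antibiotics for reference. Plates ran 24 h at 37 °C, and inhibition zones (mm) were read in quadruplicate.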

Rhizoctonia solani = test: Antifungal activity against Rhizoctonia solani ITCC 5563 by food poisoning method
Method in brief: (§2)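 Poisoned food technique on PDA at several concentrations. A 5 mm mycelial plug from the growing edge of a 2-week-old colony was placed inoculum-side down at the plate centre. Plates incubated at 27 °C until control growth was nearly complete. Colony diameter measured, percent inhibition calculated against control, LC50 derived. Four replicates per treatment.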

Athelia rolfsii = test: Antifungal activity against Athelia rolfsii ITCC 6181 by food poisoning method; details: Agroathelia rolfsii; method in brief: as §2
[1] = test system: Radical scavenging activity; test: Antioxidant activity assessed as DPPH free radical scavenging activity at 400 ug/mL after 20 min by UV-Vis spectrophotometric analysis
Method in brief: (§3)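 DPPH radical scavenging: samples were held at room temperature for 20 min in the dark, and absorbance was read at 517 nm. The control contained DMSO without compound, and methanol was used for baseline correction. Scavenging percentage was calculated from the absorbances.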

[2] = test system: Radical scavenging activity; test: Antioxidant activity assessed as DPPH free radical scavenging activity at 500 ug/mL after 20 min by UV-Vis spectrophotometric analysis; method in brief: as §3
[3] = test system: Radical scavenging activity; test: Antioxidant activity assessed as DPPH free radical scavenging activity at 300 ug/mL after 20 min by UV-Vis spectrophotometric analysis; method in brief: as §3
[4] = test system: Radical scavenging activity; test: Antioxidant activity assessed as DPPH free radical scavenging activity at 100 ug/mL after 20 min by UV-Vis spectrophotometric analysis; method in brief: as §3
[5] = test system: Radical scavenging activity; test: Antioxidant activity assessed as DPPH free radical scavenging activity at 200 ug/mL after 20 min by UV-Vis spectrophotometric analysis; method in brief: as §3
[6] = test system: Radical scavenging activity; test: Antioxidant activity assessed as DPPH free radical scavenging activity at 60 ug/mL after 20 min by UV-Vis spectrophotometric analysis; method in brief: as §3
[7] = test system: Radical scavenging activity; test: Antioxidant activity assessed as DPPH free radical scavenging activity at 80 ug/mL after 20 min by UV-Vis spectrophotometric analysis; method in brief: as §3
[8] = test system: Radical scavenging activity; test: Antioxidant activity assessed as DPPH free radical scavenging activity at 40 ug/mL after 20 min by UV-Vis spectrophotometric analysis; method in brief: as §3
[9] = test system: Radical scavenging activity; test: Antioxidant activity assessed as DPPH free radical scavenging activity at 20 ug/mL after 20 min by UV-Vis spectrophotometric analysis; method in brief: as §3
[10] = test system: Radical scavenging activity; test: Antioxidant activity assessed as DPPH free radical scavenging activity at 10 ug/mL after 20 min by UV-Vis spectrophotometric analysis; method in brief: as §3
[11] = test system: Radical scavenging activity; test: Antioxidant activity assessed as DPPH free radical scavenging activity after 20 min by UV-Vis spectrophotometric analysis; set-up: concentration or dose not given beside the values; method in brief: as §3
Pseudomonas aeruginosa = test: Antibacterial activity against Pseudomonas aeruginosa MTCC 2581 assessed as growth inhibition at 100 ug/disk after 24 hr by disk diffusion method; details: MTCC 2581, 24 h, read-out: DIZ; method in brief: as §1
Staphylococcus aureus = test: Antibacterial activity against Staphylococcus aureus MTCC 3160 assessed as growth inhibition at 100 ug/disk after 24 hr by disk diffusion method; details: MTCC 3160, 24 h, read-out: DIZ; method in brief: as §1
Klebsiella pneumoniae [12] = test: Antibacterial activity against Klebsiella pneumoniae MTCC 7028 assessed as growth inhibition at 100 ug/disk after 24 hr by disk diffusion method; details: MTCC 7028, 24 h, read-out: DIZ; method in brief: as §1
Bacillus pumilus = test: Antibacterial activity against Bacillus pumilus MTCC 2466 assessed as growth inhibition at 100 ug/disk after 24 hr by disk diffusion method; details: MTCC 2466, 24 h, read-out: DIZ; method in brief: as §1
Bacillus thuringiensis = test: Antibacterial activity against Bacillus thuringiensis MTCC 6941 assessed as growth inhibition at 100 ug/disk after 24 hr by disk diffusion method; details: MTCC 6941, 24 h, read-out: DIZ; method in brief: as §1
Klebsiella pneumoniae [13] = test: Antibacterial activity against Klebsiella pneumoniae MTCC 7028 assessed as growth inhibition after 24 hr by broth dilution method; details: MTCC 7028, 24 h
Method in brief: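 Broth dilution, with streptomycin as the standard. MIC was taken as the lowest concentration giving more than 90% bacterial inhibition.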

COc1ccc(C2CC(c3ccc(OC)c(OC)c3)=Cc3n[nH]c(O)c32)cc1 (stereo unspecified)
zone of inhibition at 100 µg/disc (Xanthomonas oryzae): 0 mm
zone of inhibition at 100 µg/disc (Dickeya chrysanthemi): 0 mm
LC50 (Rhizoctonia solani): 611 µg/mL (≈ 1610 µM)
LC50 (Athelia rolfsii): 894 µg/mL (≈ 2360 µM)
Activity [1]: 82.6%
Activity [2]: 82.6%
Activity [3]: 75.3%
Activity [4]: 36.5%
Activity [5]: 58.8%
Activity [6]: 26.3%
Activity [7]: 31.1%
Activity [8]: 12.8%
Activity [9]: 5.3%
Activity [10]: 3.5%
Activity [11]: 12.8%
IC50 [11]: 146.68 µg/mL (≈ 388 µM)
zone of inhibition at 100 µg/disc (Pseudomonas aeruginosa): 0 mm
zone of inhibition at 100 µg/disc (Staphylococcus aureus): 0 mm
zone of inhibition at 100 µg/disc (Klebsiella pneumoniae [12]): 0 mm
zone of inhibition at 100 µg/disc (Bacillus pumilus): 0 mm
zone of inhibition at 100 µg/disc (Bacillus thuringiensis): 0 mm

Cc1ccc(C2=Cc3n[nH]c(O)c3C(c3ccc(C)cc3)C2)cc1 (stereo unspecified)
zone of inhibition at 100 µg/disc (Xanthomonas oryzae): 0 mm
zone of inhibition at 100 µg/disc (Dickeya chrysanthemi): 0 mm
LC50 (Rhizoctonia solani): 814 µg/mL (≈ 2570 µM)
LC50 (Athelia rolfsii): 876 µg/mL (≈ 2770 µM)
Activity [1]: 84.8%
Activity [2]: 85.2%
Activity [3]: 80.5%
Activity [4]: 40.3%
Activity [5]: 68.1%
Activity [6]: 31.5%
Activity [7]: 34.9%
Activity [8]: 18.2%
Activity [9]: 4.4%
Activity [10]: 3.4%
Activity [11]: 18.1%
IC50 [11]: 123.54 µg/mL (≈ 390 µM)
zone of inhibition at 100 µg/disc (Pseudomonas aeruginosa): 10 mm
zone of inhibition at 100 µg/disc (Staphylococcus aureus): 5 mm
zone of inhibition at 100 µg/disc (Klebsiella pneumoniae [12]): 0 mm
zone of inhibition at 100 µg/disc (Bacillus pumilus): 0 mm
zone of inhibition at 100 µg/disc (Bacillus thuringiensis): 0 mm

Oc1[nH]nc2c1C(c1ccccc1)CC(c1ccccc1)=C2 (stereo unspecified)
zone of inhibition at 100 µg/disc (Xanthomonas oryzae): 0 mm
zone of inhibition at 100 µg/disc (Dickeya chrysanthemi): 0 mm
LC50 (Rhizoctonia solani): 802 µg/mL (≈ 2780 µM)
LC50 (Athelia rolfsii): 873 µg/mL (≈ 3030 µM)
Activity [1]: 89.1%
Activity [2]: 89.2%
Activity [3]: 89%
Activity [4]: 73.3%
Activity [5]: 90.6%
Activity [6]: 62.5%
Activity [7]: 67.3%
Activity [8]: 40.3%
Activity [9]: 10.9%
Activity [10]: 9.1%
Activity [11]: 40.3%
IC50 [11]: 58.28 µg/mL (≈ 202 µM)
zone of inhibition at 100 µg/disc (Pseudomonas aeruginosa): 0 mm
zone of inhibition at 100 µg/disc (Staphylococcus aureus): 0 mm
zone of inhibition at 100 µg/disc (Klebsiella pneumoniae [12]): 10 mm
zone of inhibition at 100 µg/disc (Bacillus pumilus): 0 mm
zone of inhibition at 100 µg/disc (Bacillus thuringiensis): 0 mm

O=c1[nH][nH]c2c1C(c1ccccc1)CC(c1ccc(F)cc1)=C2 (stereo unspecified)
zone of inhibition at 100 µg/disc (Xanthomonas oryzae): 0 mm
zone of inhibition at 100 µg/disc (Dickeya chrysanthemi): 0 mm
LC50 (Rhizoctonia solani): 669 µg/mL (≈ 2180 µM)
LC50 (Athelia rolfsii): 912 µg/mL (≈ 2980 µM)
Activity [1]: 90.8%
Activity [2]: 90.8%
Activity [3]: 90.7%
Activity [4]: 91%
Activity [5]: 92.2%
Activity [6]: 86.9%
Activity [7]: 89%
Activity [8]: 70.5%
Activity [9]: 30.4%
Activity [10]: 23.5%
Activity [11]: 70.5%
IC50 [11]: 23.71 µg/mL (≈ 77.4 µM)
MIC (Klebsiella pneumoniae [13]): 24.7 µg/mL (≈ 80.6 µM)
zone of inhibition at 100 µg/disc (Pseudomonas aeruginosa): 0 mm
zone of inhibition at 100 µg/disc (Staphylococcus aureus): 0 mm
zone of inhibition at 100 µg/disc (Klebsiella pneumoniae [12]): 15 mm
zone of inhibition at 100 µg/disc (Bacillus pumilus): 0 mm
zone of inhibition at 100 µg/disc (Bacillus thuringiensis): 0 mm

O=[N+]([O-])c1cccc(C2CC(c3ccc(F)cc3)=Cc3n[nH]c(O)c32)c1 (stereo unspecified)
zone of inhibition at 100 µg/disc (Xanthomonas oryzae): 0 mm
zone of inhibition at 100 µg/disc (Dickeya chrysanthemi): 0 mm
LC50 (Rhizoctonia solani): 528 µg/mL (≈ 1500 µM)
LC50 (Athelia rolfsii): 796 µg/mL (≈ 2270 µM)
Activity [1]: 90.9%
Activity [2]: 91.1%
Activity [3]: 90.5%
Activity [4]: 90.8%
Activity [5]: 92.3%
Activity [6]: 86.4%
Activity [7]: 90.1%
Activity [8]: 67.9%
Activity [9]: 35.9%
Activity [10]: 22.6%
Activity [11]: 67.9%
IC50 [11]: 19.81 µg/mL (≈ 56.4 µM)
zone of inhibition at 100 µg/disc (Pseudomonas aeruginosa): 0 mm
zone of inhibition at 100 µg/disc (Staphylococcus aureus): 0 mm
zone of inhibition at 100 µg/disc (Klebsiella pneumoniae [12]): 0 mm
zone of inhibition at 100 µg/disc (Bacillus pumilus): 0 mm
zone of inhibition at 100 µg/disc (Bacillus thuringiensis): 0 mm
